In ChEMBL document CHEMBL3862007, “Synthesis and antimicrobial activity of small cationic amphipathic aminobenzamide marine natural product mimics and evaluation of relevance against clinical isolates including ESBL-CARBA producing multi-resistant bacteria” (Bioorg Med Chem, 2016) one finds MIC, EC50 and Selectivity Index data, which are given here for eleven compounds.

In one experiment the test system is Bacillus subtilis. Put plainly: Antibacterial activity against Bacillus subtilis 168 ATCC 23857 after 48 hrs by microdilution method. The format is functional. The settings on record: subsp. subtilis str. 168 ATCC 23857, 48 h.
A short description of experiment [1]: Hemolytic activity in human RBC after 1 hr. The experiment is classed as ADME, cell-based. The settings on record: Erythrocyte.
A further experiment deals with Escherichia coli. Put plainly: Antibacterial activity against Escherichia coli ATCC 25922 after 48 hrs by microdilution method. The experiment is classed as functional. The following applies: ATCC 25922, 48 h.
Experiment [2] in a line: Antibacterial activity against methicillin-resistant Staphylococcus epidermidis RP62A CCUG 31568 (ATCC 35984) after 48 hrs by microdilution method. The format is functional. An outline of the steps: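 Broth microdilution MIC against the reference-strain panel. Compounds were supplied as HCl salts for aqueous solubility in the test medium. Precipitation in the test buffer is flagged at higher concentrations.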

Experiment [3] can be described thus: Selectivity index, ratio of hemolytic EC50 for human RBC to MIC for Staphylococcus aureus ATCC 9144.
The test system of another experiment is Staphylococcus aureus. Put plainly: Antibacterial activity against Staphylococcus aureus ATCC 9144 after 48 hrs by microdilution method. The format is functional. The following applies: ATCC 9144, 48 h.
Experiment [4] relates to Corynebacterium glutamicum. Put plainly: Antibacterial activity against Corynebacterium glutamicum ATCC 13032 after 48 hrs by microdilution method. The experiment is classed as functional. The following applies: ATCC 13032, 48 h.
A further experiment concerns Pseudomonas aeruginosa. Put plainly: Antibacterial activity against Pseudomonas aeruginosa PAO1 DSM 19880 (ATCC 15692) after 48 hrs by microdilution method. The format is functional.

Molecules are shown by their SMILES.

As to `CC(C)(C)c1cc(C(=O)Nc2ccc(C(=O)NCCCNC(=N)N)cc2)cc(C(C)(C)C)c1.Cl`, the minimum inhibitory concentration (MIC) against Bacillus subtilis turned out to be 4 µg/mL; in the experiment on Escherichia coli it was 8 µg/mL; in experiment [2], 4 µg/mL; against Staphylococcus aureus, 4 µg/mL; in experiment [4], 2 µg/mL; with Pseudomonas aeruginosa it was 16 µg/mL. In experiment [1], the EC50 stood at 62 µg/mL. In addition, the Selectivity Index in experiment [3] amounted to 15.5.

With `CC(C)(C)c1cc(C(=O)Nc2cccc(C(=O)NCCCN)c2)cc(C(C)(C)C)c1.Cl`, the MIC turned out to be 8 µg/mL against Bacillus subtilis; 16 µg/mL in the experiment on Escherichia coli; 8 µg/mL in experiment [2]; 8 µg/mL with Staphylococcus aureus; 4 µg/mL in experiment [4]; 16 µg/mL against Pseudomonas aeruginosa. Besides, the EC50 in experiment [1] was 32 µg/mL. In addition, the Selectivity Index in experiment [3] stood at 4.

On to `CN(C(=O)c1cc(C(C)(C)C)cc(C(C)(C)C)c1)c1ccc(C(=O)NCCN)cc1`, for which the Selectivity Index in experiment [3] turned out to be 0.3.

Turning to `CC(C)(C)c1cc(NC(=O)c2ccc(C(=O)NCCN)cc2)cc(C(C)(C)C)c1.Cl`, the MIC against Bacillus subtilis worked out at 4 µg/mL; against Escherichia coli it was 8 µg/mL; in experiment [2] it was 8 µg/mL; with Staphylococcus aureus, 8 µg/mL; in experiment [4], 8 µg/mL; against Pseudomonas aeruginosa, 16 µg/mL. The same compound had an EC50 in experiment [1] of 21 µg/mL. The Selectivity Index in experiment [3] is 2.6.

On to `CN(C(=O)c1cc(C(C)(C)C)cc(C(C)(C)C)c1)c1ccc(C(=O)NCCNC(=N)N)cc1.Cl`, for which the MIC in the experiment on Bacillus subtilis came to 16 µg/mL; against Escherichia coli, 128 µg/mL; in experiment [2] it was 16 µg/mL; against Staphylococcus aureus, 16 µg/mL; in experiment [4], 4 µg/mL; in the experiment on Pseudomonas aeruginosa it was 128 µg/mL. In experiment [1], the EC50 amounted to 243 µg/mL. The Selectivity Index in experiment [3] was 15.2.

On to `CC(C)(C)c1cc(C(=O)Nc2ccccc2C(=O)NCCCNC(=N)N)cc(C(C)(C)C)c1.Cl`, for which the MIC against Bacillus subtilis worked out at 2 µg/mL; in the experiment on Escherichia coli, 8 µg/mL; in experiment [2] it was 2 µg/mL; against Staphylococcus aureus it was 4 µg/mL; in experiment [4], 1 µg/mL; in the experiment with Pseudomonas aeruginosa it was 32 µg/mL. In addition, in experiment [1], the EC50 was determined as 39 µg/mL. The Selectivity Index in experiment [3] was 9.8.

In the case of `CN(C)CCNC(=O)c1ccc(NC(=O)c2cc(C(C)(C)C)cc(C(C)(C)C)c2)cc1.Cl`, the minimal inhibitory concentration (MIC) in the experiment with Bacillus subtilis was 8 µg/mL; against Escherichia coli, 32 µg/mL; in experiment [2] it was 8 µg/mL; against Staphylococcus aureus, 16 µg/mL; in experiment [4] it was 4 µg/mL; in the experiment with Pseudomonas aeruginosa it was more than 128 µg/mL. This compound also showed an EC50 in experiment [1] of more than 16 µg/mL. In addition, the Selectivity Index in experiment [3] was more than 1.

For `CN(C)CCOC(=O)c1ccc(NC(=O)c2cc(C(C)(C)C)cc(C(C)(C)C)c2)cc1.Cl`, the MIC was 4 µg/mL with Bacillus subtilis; more than 128 µg/mL against Escherichia coli; 8 µg/mL in experiment [2]; 8 µg/mL against Staphylococcus aureus; 4 µg/mL in experiment [4]; more than 128 µg/mL in the experiment with Pseudomonas aeruginosa. In addition, the EC50 in experiment [1] came to 28 µg/mL. Besides, the Selectivity Index in experiment [3] came out at 3.5.

As to `CC(C)(C)c1cc(C(=O)Nc2cccc(C(=O)NCCN)c2)cc(C(C)(C)C)c1.Cl`, the MIC with Bacillus subtilis came to 8 µg/mL; in the experiment on Escherichia coli it was 16 µg/mL; in experiment [2] it was 8 µg/mL; in the experiment on Staphylococcus aureus, 16 µg/mL; in experiment [4] it was 8 µg/mL; with Pseudomonas aeruginosa, 16 µg/mL. The EC50 in experiment [1] was 39 µg/mL. For the same compound, in experiment [3], the Selectivity Index was 2.4.

As to `CN(C(=O)c1cc(C(C)(C)C)cc(C(C)(C)C)c1)c1ccc(C(=O)NCCCN)cc1.Cl`, the MIC in the experiment on Bacillus subtilis is 128 µg/mL; against Escherichia coli it was more than 128 µg/mL; in experiment [2], more than 128 µg/mL; in the experiment with Staphylococcus aureus, more than 128 µg/mL; in experiment [4] it was 64 µg/mL; against Pseudomonas aeruginosa it was more than 128 µg/mL. It took 172 µg/mL to reach a half-maximal effect in experiment [1] (EC50). In experiment [3], the Selectivity Index was less than 1.3.

Take `CC(C)(C)c1cc(NC(=O)c2ccc(C(=O)NCCCN)cc2)cc(C(C)(C)C)c1.Cl`: the MIC stood at 8 µg/mL with Bacillus subtilis; 8 µg/mL against Escherichia coli; 8 µg/mL in experiment [2]; 8 µg/mL in the experiment with Staphylococcus aureus; 4 µg/mL in experiment [4]; 16 µg/mL in the experiment with Pseudomonas aeruginosa. The compound also returned an EC50 in experiment [1] of 28 µg/mL. For the same compound, in experiment [3], the Selectivity Index stood at 3.5.
